Results reported in ChEMBL document CHEMBL1158469 (J Med Chem, 2009).
Activity calls are given as the source filed them. No cut-off for these calls is given here.

Experiments:
[1] = Induction of apoptosis in human RS11846 cells after 1 to 2 days by FITC-annexin V and propidium iodide assay; type: functional, cell-based
[2] = target: Bcl-2-like protein 1 (Homo sapiens) (UniProt Q07817); assay: Inhibition of Bcl-xL at 200 uM by 1D 1H NMR binding assay
BP3 [3] = assay: (§1) Induction of apoptosis in human BP3 cells after 1 to 2 days by FITC-annexin V and propidium iodide assay; type: functional, cell-based
[4] = Cytotoxicity against human PC3-ML cells assessed as cell viability after 72 hrs by ATP-LITE assay; type: functional, cell-based
Outline: (§2)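 ATP-LITE viability readout. Seeded 24 h before dosing (H460, H1299 at 2000 cells/well; PC3 at 3000 cells/well) in 12F2 or RPMI1640 with 5 mM L-glutamine, 5% FBS and pen/strep. Fresh 5% medium added, then compounds in 0.1% DMSO final. Viability read after 72 h treatment and normalized to DMSO-treated cells.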

[5] = Cytotoxicity against human H1299 cells assessed as cell viability after 72 hrs by ATP-LITE assay; type: functional, cell-based; settings: NCI-H1299, 72 h; outline: as §2
NCI-H460 = assay: Cytotoxicity against human H460 cells assessed as cell viability after 72 hrs by ATP-LITE assay; type: functional, cell-based; settings: NCI-H460, 72 h; outline: as §2
[6] = as §1; type: functional, cell-based
[7] = Membrane permeability assessed as drug permeation at 100 uM at pH 7.2 after 8 hrs by PAMPA; type: ADME; settings: pH 7.2, 8 h
[8] = Stability in rat liver microsome at 4 uM after 1 hr; type: ADME; settings: liver microsomes, read-out: Stability
Outline: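 Compound incubated for 1 h in rat microsomal preparations; percentage of parent remaining was reported.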

[9] = Stability in rat plasma after 1 hr at 37.5 degC; type: ADME, cell-free; settings: read-out: Stability
Outline: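 Compound incubated in rat plasma for 1 h; percentage of parent remaining was reported.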

Mus musculus [10] = assay: Toxicity in human Bcl2 expressing B6 transgenic mouse administered as single dose at 72 umol/kg, ip after 24 hrs; type: organism-based; settings: in vivo
[11] = Cytotoxicity against wild type mouse fibroblast assessed as induction of cell death at 10 uM by FITC-annexin V and propidium iodide assay; type: cell-based
Outline: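 Wild-type MEFs seeded at half a million per well in DMEM with 10% FCS. Next day compound added at 0, 2.5, 5.0, 7.5 or 10 μM. On the following day, floating and trypsinized adherent cells were pooled and stained with Annexin V-FITC and PI in binding buffer. Analyzed by flow cytometry, with double-negative cells counted as viable.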

[12] = Chemical stability after 60 days at room temperature by HPLC/LC-MS analysis; type: physicochemical; settings: 1440 h
Outline: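 Solid compounds stored in air at room temperature for 60 days. Stability followed by HPLC combined with LC-MS.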

Mus musculus [13] = assay: Toxicity in human Bcl2 expressing B6 transgenic mouse at 120 umol/kg, ip administered as single dose after 24 hrs; type: organism-based; settings: in vivo
Mus musculus [14] = assay: Induction of spleen weight shrinkage in human Bcl2 expressing B6 transgenic mouse at 72 umol/kg, ip administered as single dose after 24 hrs; type: functional
Outline: (§3)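 Age- and sex-matched B6Bcl2 transgenic mice (human BCL-2/IgH minigene, B cells accumulating in spleen), free of aggressive lymphoma. Single ip injection at 72 μmol/kg in 500 μL ethanol:Cremophor EL:saline 10:10:80; controls got vehicle alone. Killed with Avertin after 24 h and spleen weighed. Shrinkage expressed as percentage of maximum spleen-weight reduction.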

Mus musculus [15] = assay: Reduction of spleen weight in human Bcl2 expressing B6 transgenic mouse at 72 umol/kg, ip administered as single dose after 24 hrs; type: functional; design: scale not given: the % may be the effect or the level left; outline: as §3
BP3 [16] = assay: Cytotoxicity against human BP3 cells expressing Bfl1/Mcl1 by FITC-annexin V and propidium iodide assay; type: functional, cell-based

Bcl-2-like protein 1 (Homo sapiens), sequence (Q07817 whole entry): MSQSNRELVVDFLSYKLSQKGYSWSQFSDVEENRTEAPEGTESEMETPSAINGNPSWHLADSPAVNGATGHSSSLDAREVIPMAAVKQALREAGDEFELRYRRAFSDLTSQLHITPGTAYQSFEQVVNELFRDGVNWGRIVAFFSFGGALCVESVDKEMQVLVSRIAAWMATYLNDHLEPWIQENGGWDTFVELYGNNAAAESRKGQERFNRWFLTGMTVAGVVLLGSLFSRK

| Structure (SMILES) | EC50 [1] [µM] | Activity [2] | EC50 [4] [µM] | EC50 [5] [µM] | EC50 (NCI-H460) [µM] | EC50 [6] [µM] | further results |
| --- | --- | --- | --- | --- | --- | --- | --- |
| Cc1cc2c(C(=O)NCC3CC3)c(O)c(O)cc2c(O)c1-c1c(C)cc2c(C(=O)NCC3CC3)c(O)c(O)cc2c1O | > 10 | Active |  |  |  |  |  |
| Cc1cccc(CNC(=O)c2c(O)c(O)cc3c(O)c(-c4c(C)cc5c(C(=O)NCc6cccc(C)c6)c(O)c(O)cc5c4O)c(C)cc23)c1 | 4.8 | Active | 10.2 | 3.1 | 2.9 |  | Activity (BP3 [3]): Dose-dependent effect |
| Cc1cc2c(C(=O)NCc3cccc(Cl)c3)c(O)c(O)cc2c(O)c1-c1c(C)cc2c(C(=O)NCc3cccc(Cl)c3)c(O)c(O)cc2c1O | 7.3 | Active | 8.3 | 5.2 | 3.3 |  | Activity (BP3 [3]): Dose-dependent effect |
| Cc1cc2c(C(=O)NC3Cc4ccccc4C3)c(O)c(O)cc2c(O)c1-c1c(C)cc2c(C(=O)NC3Cc4ccccc4C3)c(O)c(O)cc2c1O | 4.1 | Active | 3 | 7.1 | 0.94 | 1.1 |  |
| Cc1cccc(CCNC(=O)c2c(O)c(O)cc3c(O)c(-c4c(C)cc5c(C(=O)NCCc6cccc(C)c6)c(O)c(O)cc5c4O)c(C)cc23)c1 | 5.6 | Active |  |  | 0.7 |  |  |
| Cc1cc2c(C(=O)NCc3ccccc3)c(O)c(O)cc2c(O)c1-c1c(C)cc2c(C(=O)NCc3ccccc3)c(O)c(O)cc2c1O | 9.3 | Active | 13.7 | 3.6 | 4.6 |  |  |
| Cc1cc(C)c(CNC(=O)c2c(O)c(O)cc3c(O)c(-c4c(C)cc5c(C(=O)NCc6c(C)cc(C)cc6C)c(O)c(O)cc5c4O)c(C)cc23)c(C)c1 |  | Active |  |  |  |  |  |
| Cc1cc2c(C(=O)NCCc3ccccc3)c(O)c(O)cc2c(O)c1-c1c(C)cc2c(C(=O)NCCc3ccccc3)c(O)c(O)cc2c1O |  | Active |  |  |  |  | logPe [7]: -6.49 log cm/s; remaining at 1 h, 4 µM [8]: 60%; remaining at 1 h [9]: 63% |
| Cc1cc2c(C(=O)Nc3ccccc3)c(O)c(O)cc2c(O)c1-c1c(C)cc2c(C(=O)Nc3ccccc3)c(O)c(O)cc2c1O |  | Active |  | 8 | 3.5 |  |  |
| Cc1cc2c(C(=O)NCC3CCCCC3)c(O)c(O)cc2c(O)c1-c1c(C)cc2c(C(=O)NCC3CCCCC3)c(O)c(O)cc2c1O | 4.9 | Active | 3.7 | 4.8 | 0.41 | 0.9 | logPe [7]: -6.67 log cm/s; remaining at 1 h, 4 µM [8]: 90%; Activity (Mus musculus [10]): Toxic; Activity [11]: 80%; Activity (BP3 [3]): Dose-dependent effect; remaining at 1 h [9]: 89%; Stability [12]: Stable |
| Cc1cc2c(C(=O)O)c(O)c(O)cc2c(O)c1-c1c(C)cc2c(C(=O)O)c(O)c(O)cc2c1O | > 30 | inactive | > 30 | > 30 | > 30 | > 30 | Activity (BP3 [3]): Dose-dependent effect |
| Cc1cc2c(Cc3ccccc3)c(O)c(O)cc2c(O)c1-c1c(C)cc2c(Cc3ccccc3)c(O)c(O)cc2c1O | 3.2 | Active | 8.3 | 1.28 | 1.2 |  |  |
| CCC(NC(=O)c1c(O)c(O)cc2c(O)c(-c3c(C)cc4c(C(=O)NC(CC)c5ccccc5)c(O)c(O)cc4c3O)c(C)cc12)c1ccccc1 (centres undefined) | 4.2 | Active |  |  | 1.5 |  |  |
| Cc1cc2c(C(=O)NCCc3ccc(Cl)cc3)c(O)c(O)cc2c(O)c1-c1c(C)cc2c(C(=O)NCCc3ccc(Cl)cc3)c(O)c(O)cc2c1O | 5.1 | Active |  |  | 1.3 | 0.7 |  |
| Cc1cc2c(CC3CCCC3)c(O)c(O)cc2c(O)c1-c1c(C)cc2c(CC3CCCC3)c(O)c(O)cc2c1O | 4.5 | Active | 11.2 | 10.9 | 1.8 |  | logPe [7]: -6.27 log cm/s; remaining at 1 h, 4 µM [8]: 75%; Activity (Mus musculus [10]): Non-toxic; remaining at 1 h [9]: 81%; Activity (Mus musculus [13]): Non-toxic |
| Cc1cc2c(CCC(C)C)c(O)c(O)cc2c(O)c1-c1c(C)cc2c(CCC(C)C)c(O)c(O)cc2c1O |  | Active |  |  |  |  |  |
| Cc1cc2c(C(=O)Nc3cccc(C(F)(F)F)c3)c(O)c(O)cc2c(O)c1-c1c(C)cc2c(C(=O)Nc3cccc(C(F)(F)F)c3)c(O)c(O)cc2c1O | 12.6 | Active | 12.2 | 28.7 | 16.7 |  | Activity (BP3 [3]): Dose-dependent effect |
| Cc1cc2c(C(=O)NC(C)c3ccc(Cl)cc3)c(O)c(O)cc2c(O)c1-c1c(C)cc2c(C(=O)NC(C)c3ccc(Cl)cc3)c(O)c(O)cc2c1O (centres undefined) | 5.5 | Active | 5 | 3.2 | 0.5 | 1.5 | logPe [7]: -7.92 log cm/s; remaining at 1 h, 4 µM [8]: 71%; Activity (Mus musculus [14]): 85%; Activity (Mus musculus [10]): Toxic; Activity [11]: 80%; remaining at 1 h [9]: 94%; Activity (Mus musculus [15]): 40%; Stability [12]: Stable |
| CN(C)CC[C@H](CSc1ccccc1)Nc1ccc(S(=O)(=O)NC(=O)c2ccc(N3CCN(Cc4ccccc4-c4ccc(Cl)cc4)CC3)cc2)cc1[N+](=O)[O-] |  |  |  |  |  |  | Activity (BP3 [16]): inactive |
| Cc1cc2c(CC(C)C)c(O)c(O)cc2c(O)c1-c1c(C)cc2c(CC(C)C)c(O)c(O)cc2c1O |  | Active |  |  |  |  |  |
| Cc1cc2cc(O)c(O)cc2c(O)c1-c1c(C)cc2cc(O)c(O)cc2c1O | > 24.5 | inactive | > 10 | 13.4 | > 10 |  | Activity (Mus musculus [14]): inactive; Activity (Mus musculus [10]): Non-toxic |
| Cc1cc2c(CCc3ccccc3)c(O)c(O)cc2c(O)c1-c1c(C)cc2c(CCc3ccccc3)c(O)c(O)cc2c1O | 9.8 | Active | 2.4 | 0.58 | 0.92 | 4.14 | logPe [7]: -6.61 log cm/s; remaining at 1 h, 4 µM [8]: 89%; Activity (Mus musculus [10]): Non-toxic; remaining at 1 h [9]: 80%; Activity (Mus musculus [13]): Non-toxic; Stability [12]: Stable |
| CCc1ccc(CCNC(=O)c2c(O)c(O)cc3c(O)c(-c4c(C)cc5c(C(=O)NCCc6ccc(CC)cc6)c(O)c(O)cc5c4O)c(C)cc23)cc1 | 3 |  | 1.7 | 0.36 | 0.4 | 0.2 | logPe [7]: -8.15 log cm/s; remaining at 1 h, 4 µM [8]: 87%; Activity (Mus musculus [14]): 85%; Activity (Mus musculus [10]): Toxic; Activity [11]: 80%; remaining at 1 h [9]: 94%; Stability [12]: Stable |
| Cc1cc2c(C(=O)NCCc3cccc(Cl)c3)c(O)c(O)cc2c(O)c1-c1c(C)cc2c(C(=O)NCCc3cccc(Cl)c3)c(O)c(O)cc2c1O | 4.6 | Active | 3.2 | 7.8 | 0.99 | 0.41 | logPe [7]: -7.71 log cm/s; remaining at 1 h, 4 µM [8]: 90%; Activity (Mus musculus [10]): Toxic; Activity [11]: 80%; Activity (Mus musculus [15]): 40%; Stability [12]: Stable |
| Cc1cc2c(C(=O)NC3CCCC3)c(O)c(O)cc2c(O)c1-c1c(C)cc2c(C(=O)NC3CCCC3)c(O)c(O)cc2c1O | 13.7 | Active | 12.2 | 8 | 8.5 |  |  |
| Cc1cc2c(C(=O)Nc3ccc(Oc4ccccc4)cc3)c(O)c(O)cc2c(O)c1-c1c(C)cc2c(C(=O)Nc3ccc(Oc4ccccc4)cc3)c(O)c(O)cc2c1O | 10.8 | Active | 8.5 | 17 | 10.1 |  |  |
